Results from ChEMBL document CHEMBL4715736, “Identification of anticancer agents based on the thieno[2,3-b]pyridine and 1H-pyrazole molecular scaffolds” (2016).

Tests used:
Format in all cases: functional
[1] = system: NCI/ADR-RES; assay: Growth inhibition of human NCI/ADR-RES cells assessed as cell growth at 0.1 uM incubated for 48 hrs by sulforhodamine B assay relative to control; conditions: read-out: Activity
[2] = system: SK-MEL-28; assay: Growth inhibition of human SK-MEL-28 cells assessed as cell growth at 100 uM incubated for 48 hrs by sulforhodamine B assay relative to control; conditions: read-out: Activity
[3] = system: UACC-62; assay: Growth inhibition of human UACC-62 cells assessed as cell growth at 100 uM incubated for 48 hrs by sulforhodamine B assay relative to control; conditions: read-out: Activity
[4] = system: NCI/ADR-RES; assay: Growth inhibition of human NCI/ADR-RES cells assessed as cell growth at 1 uM incubated for 48 hrs by sulforhodamine B assay relative to control; conditions: read-out: Activity
[5] = system: PC-3; assay: Growth inhibition of human PC-3 cells assessed as cell growth at 1 uM incubated for 48 hrs by sulforhodamine B assay relative to control; conditions: read-out: Activity
[6] = system: SK-MEL-5; assay: Growth inhibition of human SK-MEL-5 cells assessed as cell growth at 100 uM incubated for 48 hrs by sulforhodamine B assay relative to control; conditions: read-out: Activity
[7] = system: U-251; assay: Growth inhibition of human U-251 cells incubated for 48 hrs by sulforhodamine B assay
In short: (§1)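 NCI DTP 60-line human tumour panel. Dose-response curves were run only for ligands active in the initial 10 µM screen. GI50 (concentration giving 50% of maximal inhibition of proliferation) and TGI (concentration giving total growth inhibition) were derived from these curves.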

[8] = system: HOP-62; assay: Growth inhibition of human HOP-62 cells assessed as cell growth at 100 uM incubated for 48 hrs by sulforhodamine B assay relative to control; conditions: read-out: Activity
[9] = system: 786-0; assay: Growth inhibition of human 786-0 cells assessed as cell growth at 100 uM incubated for 48 hrs by sulforhodamine B assay relative to control; conditions: read-out: Activity
[10] = system: HCT-15; assay: Growth inhibition of human HCT-15 cells assessed as cell growth at 0.01 uM incubated for 48 hrs by sulforhodamine B assay relative to control; conditions: read-out: Activity
[11] = system: HOP-92; assay: Growth inhibition of human HOP-92 cells assessed as cell growth at 1 uM incubated for 48 hrs by sulforhodamine B assay relative to control; conditions: read-out: Activity
[12] = system: A498; assay: Growth inhibition of human A498 cells assessed as cell growth at 0.01 uM incubated for 48 hrs by sulforhodamine B assay relative to control; conditions: read-out: Activity
In short: (§2)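 NCI Developmental Therapeutics Program NCI60 panel. Compounds that were active in the 10 µM one-dose screen went on to dose–response testing. Growth at each concentration is expressed relative to untreated control (100%). GI50 (concentration giving 50% of maximal inhibition of proliferation) and TGI (concentration giving total growth inhibition) were derived from the curves.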

[13] = system: A498; assay: Growth inhibition of human A498 cells assessed as cell growth at 100 uM incubated for 48 hrs by sulforhodamine B assay relative to control; conditions: read-out: Activity; in short: as §2
[14] = system: K562; assay: Growth inhibition of human K562 cells assessed as cell growth at 100 uM incubated for 48 hrs by sulforhodamine B assay relative to control; conditions: read-out: Activity
[15] = system: CCRF-CEM; assay: Growth inhibition of human CCRF-CEM cells assessed as cell growth at 1 uM incubated for 48 hrs by sulforhodamine B assay relative to control; conditions: read-out: Activity; in short: as §2
[16] = system: SF-539; assay: Growth inhibition of human SF-539 cells assessed as cell growth at 0.1 uM incubated for 48 hrs by sulforhodamine B assay relative to control; conditions: read-out: Activity
[17] = system: SN12C; assay: Growth inhibition of human SN12C cells assessed as cell growth at 1 uM incubated for 48 hrs by sulforhodamine B assay relative to control; conditions: read-out: Activity
[18] = system: T47D; assay: Growth inhibition of human T47D cells assessed as cell growth at 0.1 uM incubated for 48 hrs by sulforhodamine B assay relative to control; conditions: read-out: Activity
[19] = system: Malme-3M; assay: Growth inhibition of human Malme-3M cells assessed as cell growth at 100 uM incubated for 48 hrs by sulforhodamine B assay relative to control; conditions: read-out: Activity
[20] = system: ACHN; assay: Growth inhibition of human ACHN cells assessed as cell growth at 100 uM incubated for 48 hrs by sulforhodamine B assay relative to control; conditions: read-out: Activity
[21] = system: ACHN; assay: Growth inhibition of human ACHN cells assessed as cell growth at 0.1 uM incubated for 48 hrs by sulforhodamine B assay relative to control; conditions: read-out: Activity
[22] = system: NCI-H23; assay: Growth inhibition of human NCI-H23 cells assessed as cell growth at 1 uM incubated for 48 hrs by sulforhodamine B assay relative to control; conditions: read-out: Activity
[23] = system: HT-29; assay: Growth inhibition of human HT-29 cells incubated for 48 hrs by sulforhodamine B assay
In short: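 NCI60 panel at the NCI Developmental Therapeutics Program. Only compounds active in the 10 µM screen went to dose-response testing. GI50, the concentration giving 50% of maximal inhibition of proliferation, and TGI, the concentration giving total growth inhibition, were derived from the dose-response curves.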

[24] = system: NCI-H23; assay: Growth inhibition of human NCI-H23 cells assessed as cell growth at 0.01 uM incubated for 48 hrs by sulforhodamine B assay relative to control; conditions: read-out: Activity
[25] = system: MDA-MB-468; assay: Growth inhibition of human MDA-MB-468 cells assessed as cell growth at 0.01 uM incubated for 48 hrs by sulforhodamine B assay relative to control; conditions: read-out: Activity
[26] = system: T47D; assay: Growth inhibition of human T47D cells incubated for 48 hrs by sulforhodamine B assay; in short: as §1
[27] = system: OVCAR-3; assay: Growth inhibition of human OVCAR-3 cells assessed as cell growth at 1 uM incubated for 48 hrs by sulforhodamine B assay relative to control; conditions: read-out: Activity
[28] = system: HCC 2998; assay: Growth inhibition of human HCC 2998 cells assessed as cell growth at 1 uM incubated for 48 hrs by sulforhodamine B assay relative to control; conditions: read-out: Activity; in short: as §2
[29] = system: HCC 2998; assay: Growth inhibition of human HCC 2998 cells assessed as cell growth at 0.01 uM incubated for 48 hrs by sulforhodamine B assay relative to control; conditions: read-out: Activity; in short: as §2
[30] = system: SF-539; assay: Growth inhibition of human SF-539 cells assessed as cell growth at 100 uM incubated for 48 hrs by sulforhodamine B assay relative to control; conditions: read-out: Activity
[31] = system: SR; assay: Growth inhibition of human SR cells assessed as cell growth at 1 uM incubated for 48 hrs by sulforhodamine B assay relative to control; conditions: read-out: Activity
[32] = system: Hs-578T; assay: Growth inhibition of human Hs-578T cells assessed as cell growth at 0.01 uM incubated for 48 hrs by sulforhodamine B assay relative to control; conditions: read-out: Activity
[33] = system: RPMI-8226; assay: Growth inhibition of human RPMI-8226 cells assessed as cell growth at 0.01 uM incubated for 48 hrs by sulforhodamine B assay relative to control; conditions: read-out: Activity
[34] = system: MDA-MB-435; assay: Growth inhibition of human MDA-MB-435 cells assessed as cell growth at 0.01 uM incubated for 48 hrs by sulforhodamine B assay relative to control; conditions: read-out: Activity
[35] = system: SK-OV-3; assay: Growth inhibition of human SK-OV-3 cells assessed as cell growth at 100 uM incubated for 48 hrs by sulforhodamine B assay relative to control; conditions: read-out: Activity

For Nc1c(C(=O)Nc2ccccc2)sc2nc3c(cc12)CN(Cc1ccccc1)CC3, the growth at 0.1 µM [1] was 101%, the growth at 100 µM [2] was 28% and the growth at 100 µM [3] was 6%. For the same compound, the growth at 1 µM [4] was 98%, the growth at 1 µM [5] was 89% and the growth at 100 µM [6] was 16%. For the same compound, the GI50 [7] was 13.9 µM, the LC50 (concentration killing 50% of cells) [7] was > 100 µM and the TGI [7] was > 100 µM. The growth at 100 µM [8] was -24%, the growth at 100 µM [9] was 22% and the growth at 0.01 µM [10] was 102%. It also gave a growth at 1 µM [11] of 74%, a growth at 0.01 µM [12] of 91% and a growth at 100 µM [13] of 42%. It also gave a growth at 100 µM [14] of 12%, a growth at 1 µM [15] of 92% and a growth at 0.1 µM [16] of 90%. For the same compound, the growth at 1 µM [17] was 87%, the growth at 0.1 µM [18] was 79% and the growth at 100 µM [19] was 14%. The growth at 100 µM [20] was 10%, the growth at 0.1 µM [21] was 91% and the growth at 1 µM [22] was 101%. For the same compound, the GI50 [23] was 24.7 µM, the LC50 [23] was > 100 µM and the TGI [23] was > 100 µM. The growth at 0.01 µM [24] was 97%, the growth at 0.01 µM [25] was 96% and the GI50 [26] was 16.2 µM. The TGI [26] was > 100 µM, the CC50 ([26]; read-out: LC50 (the source's name)) was > 100 µM and the growth at 1 µM [27] was 100%. The growth at 1 µM [28] was 105%, the growth at 0.01 µM [29] was 90% and the growth at 100 µM [30] was 11%. The growth at 1 µM [31] was 82%, the growth at 0.01 µM [32] was 88% and the growth at 0.01 µM [33] was 97%. The growth at 0.01 µM [34] was 93% and the growth at 100 µM [35] was 5%.
